Reference: ChEMBL document CHEMBL1275323, “Synthesis and biological evaluation of 2-phenylthiazole-4-carboxamide derivatives as anticancer agents” (Eur J Med Chem, 2010)
≈ marks a conversion by molar mass, not a printed value.

How the values were obtained:
Format in all cases: functional, cell-based
Caco-2 = experiment: Cytotoxicity against human Caco-2 cells after 48 hrs by MTT assay; conditions: Caco-2, 48 h
In short: (§1)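 Cells seeded at 8000–10,000 viable cells/well and left 48 h to attach, then exposed to a range of compound concentrations for a further 48–96 h, depending on the cell line's cycle. After a PBS wash, MTT was added and the formazan was dissolved in DMSO. Absorbance was read at 550 nm against 690 nm reference. IC50 was obtained by linear regression from two independent experiments in triplicate (mean ± SD). Methotrexate served as reference.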

HT-29 = experiment: Cytotoxicity against human HT-29 cells after 48 hrs by MTT assay; conditions: HT-29, 48 h; in short: as §1
T47D = experiment: Cytotoxicity against human T47D cells after 48 hrs by MTT assay; in short: as §1

SMILES	IC50 (Caco-2)	IC50 (HT-29)	IC50 (T47D)
O=C(Cc1ccccc1Cl)NCc1ccc(-c2nc(C(=O)N3CCCCC3)cs2)cc1	12.8 µg/mL (≈ 28.1 µM)	26.8 µg/mL (≈ 59 µM)	24.3 µg/mL (≈ 53.4 µM)
O=C(Cc1cccc(Cl)c1)NCc1ccc(-c2nc(C(=O)N3CCCCC3)cs2)cc1	155 µg/mL (≈ 341 µM)	64.3 µg/mL (≈ 142 µM)	37.6 µg/mL (≈ 82.9 µM)
O=C(Cc1ccc(Cl)cc1)NCc1ccc(-c2nc(C(=O)N3CCCCC3)cs2)cc1	89.9 µg/mL (≈ 198 µM)	5.37 µg/mL (≈ 11.8 µM)	11.8 µg/mL (≈ 26 µM)
O=C(Cc1ccccc1F)NCc1ccc(-c2nc(C(=O)N3CCCCC3)cs2)cc1	18.1 µg/mL (≈ 41.4 µM)	> 1000 µg/mL	18.8 µg/mL (≈ 43 µM)
O=C(Cc1cccc(F)c1)NCc1ccc(-c2nc(C(=O)N3CCCCC3)cs2)cc1	4.32 µg/mL (≈ 9.87 µM)	9.84 µg/mL (≈ 22.5 µM)	2.02 µg/mL (≈ 4.62 µM)
O=C(Cc1ccc(F)cc1)NCc1ccc(-c2nc(C(=O)N3CCCCC3)cs2)cc1	114 µg/mL (≈ 260 µM)	52 µg/mL (≈ 119 µM)	14.2 µg/mL (≈ 32.4 µM)
O=C(Cc1ccc(Br)cc1)NCc1ccc(-c2nc(C(=O)N3CCCCC3)cs2)cc1	52 µg/mL (≈ 104 µM)	45.3 µg/mL (≈ 90.8 µM)	29.5 µg/mL (≈ 59.1 µM)
COc1ccccc1CC(=O)NCc1ccc(-c2nc(C(=O)N3CCCCC3)cs2)cc1	28.1 µg/mL (≈ 62.4 µM)	4.46 µg/mL (≈ 9.92 µM)	6.83 µg/mL (≈ 15.2 µM)
COc1cccc(CC(=O)NCc2ccc(-c3nc(C(=O)N4CCCCC4)cs3)cc2)c1	41.1 µg/mL (≈ 91.4 µM)	447 µg/mL (≈ 995 µM)	40.3 µg/mL (≈ 89.6 µM)
COc1ccc(CC(=O)NCc2ccc(-c3nc(C(=O)N4CCCCC4)cs3)cc2)cc1	1.88 µg/mL (≈ 4.18 µM)	> 1000 µg/mL	21.6 µg/mL (≈ 48 µM)
CN(Cc1cnc2nc(N)nc(N)c2n1)c1ccc(C(=O)N[C@@H](CCC(=O)O)C(=O)O)cc1 [METHOTREXATE]	0.32 µg/mL (≈ 0.704 µM)	0.23 µg/mL (≈ 0.506 µM)	0.16 µg/mL (≈ 0.352 µM)
